# Data reported in ChEMBL document CHEMBL1137803, “A novel anti-HIV macrocyclic peptide from Palicourea condensata” (J Nat Prod, 2001).
# Where a SMILES comes first, the peptide text is derived from it. Bridges are numbered along the chain shown (N, C = ends).
# Test system: Human immunodeficiency virus 1
# Assay: Antiviral activity against HIV1 RF infected in human CEM-SS cells assessed as inhibition of virus induced cytopathic effect by XTT assay
# Assay type: functional, organism-based
# Conditions: Human immunodeficiency virus 1, RF
# Procedure, shortened: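 HIV-1RF infection of CEM-SS, a human T-lymphoblastoid cell line, in vitro; inhibition of virus-induced cytopathic effects read out and reported as EC50 in µM.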
compound,measurement,value
"CC[C@H](C)[C@@H]1NC(=O)[C@@H]2CSSC[C@@H]3NC(=O)[C@H](C(C)C)NC(=O)[C@H](CCCCN)NC(=O)[C@H](CC(N)=O)NC(=O)[C@H](CCCCN)NC(=O)[C@@H]4CSSC[C@H](NC(=O)[C@H](CO)NC(=O)[C@H](CCC(=O)O)NC(=O)CNC(=O)[C@H](CSSC[C@H](NC(=O)CNC(=O)[C@H](CC(C)C)NC(=O)[C@H](C)NC(=O)[C@H](C)NC(=O)[C@H](CO)NC1=O)C(=O)N[C@@H](CO)C(=O)N4)NC(=O)[C@@H]1CCCN1C(=O)[C@H]([C@@H](C)CC)NC(=O)CNC(=O)[C@H](CC(N)=O)NC(=O)[C@H](CCCNC(=N)N)NC(=O)[C@H](Cc1ccc(O)cc1)NC3=O)C(=O)N[C@@H](C(C)C)C(=O)N[C@@H](Cc1c[nH]c3ccccc13)C(=O)N[C@@H]([C@@H](C)CC)C(=O)N1CCC[C@H]1C(=O)N2 [CIRCULIN A] (cyclo(AALGCSCKNKVCYRNGIPCGESCVWIPCIS); disulfide 5-19, 7-23, 12-28)",EC50,50 nM
"CC[C@H](C)[C@@H]1NC(=O)[C@@H]2CSSC[C@@H]3NC(=O)[C@H](C(C)C)NC(=O)[C@H](CCCCN)NC(=O)[C@H](CC(N)=O)NC(=O)[C@H](CCCCN)NC(=O)[C@@H]4CSSC[C@H](NC(=O)[C@H](CO)NC(=O)[C@H](CCC(=O)O)NC(=O)CNC(=O)[C@H](CSSC[C@H](NC(=O)CNC(=O)[C@H](CC(C)C)NC(=O)[C@H](CC(C)C)NC(=O)[C@H]([C@@H](C)O)NC(=O)[C@H](CO)NC1=O)C(=O)N[C@@H](CO)C(=O)N4)NC(=O)[C@@H]1CCCN1C(=O)[C@H]([C@@H](C)CC)NC(=O)[C@H](C(C)C)NC(=O)CNC(=O)[C@H](CC(N)=O)NC(=O)[C@H](CCCNC(=N)N)NC(=O)[C@H](Cc1ccc(O)cc1)NC3=O)C(=O)N[C@@H](C(C)C)C(=O)N[C@@H](Cc1ccccc1)C(=O)N[C@@H]([C@@H](C)CC)C(=O)N1CCC[C@H]1C(=O)N2 [CIRCULIN B] (cyclo(CGESCVFIPCISTLLGCSCKNKVCYRNGVIP); disulfide 1-17, 5-19, 10-24)",EC50,50 nM
"CC[C@H](C)[C@@H]1NC(=O)[C@@H]2CSSC[C@@H]3NC(=O)[C@H](C(C)C)NC(=O)[C@H](CCCCN)NC(=O)[C@H](CO)NC(=O)[C@H](CCCCN)NC(=O)[C@@H]4CSSC[C@H](NC(=O)[C@H](CO)NC(=O)[C@H](CCC(=O)O)NC(=O)CNC(=O)[C@H](CSSC[C@H](NC(=O)CNC(=O)[C@H](C)NC(=O)[C@H](C(C)C)NC(=O)[C@H](CO)NC(=O)[C@H]([C@@H](C)O)NC1=O)C(=O)N[C@@H](CO)C(=O)N4)NC(=O)[C@@H]1CCCN1C(=O)[C@H]([C@@H](C)CC)NC(=O)CNC(=O)[C@H](CC(N)=O)NC(=O)[C@H](CCCNC(=N)N)NC(=O)[C@H](Cc1ccc(O)cc1)NC3=O)C(=O)N[C@@H](C(C)C)C(=O)N[C@@H](Cc1ccccc1)C(=O)N[C@@H]([C@@H](C)CC)C(=O)N1CCC[C@H]1C(=O)N2 [CIRCULIN C] (cyclo(AGCSCKSKVCYRNGIPCGESCVFIPCITSV); disulfide 3-17, 5-21, 10-26)",EC50,50 nM
"CC[C@H](C)[C@@H]1NC(=O)[C@H](CO)NC(=O)[C@H]([C@@H](C)O)NC(=O)[C@H](Cc2ccc(O)cc2)NC(=O)[C@@H]2CSSC[C@@H]3NC(=O)[C@H](C(C)C)NC(=O)[C@H](CCCCN)NC(=O)[C@H](CC(N)=O)NC(=O)[C@H](CCC(=O)O)NC(=O)[C@@H]4CSSC[C@H](NC(=O)[C@H](CO)NC(=O)[C@H](CCC(=O)O)NC(=O)CNC(=O)[C@H](CSSC[C@H](NC(=O)[C@H](CC(N)=O)NC(=O)[C@H](Cc5ccccc5)NC1=O)C(=O)N[C@@H](CCCCN)C(=O)N4)NC(=O)[C@@H]1CCCN1C(=O)[C@H]([C@@H](C)CC)NC(=O)[C@H](CCCCN)NC(=O)[C@H](CC(=O)O)NC(=O)[C@H](Cc1cnc[nH]1)NC(=O)[C@H](Cc1ccc(O)cc1)NC3=O)C(=O)N[C@@H](C(C)C)C(=O)N[C@@H](Cc1c[nH]c3ccccc13)C(=O)N[C@@H]([C@@H](C)CC)C(=O)N1CCC[C@H]1C(=O)N2 [CIRCULIN D] (cyclo(CENKVCYHDKIPCGESCVWIPCYTSIFNCK); disulfide 1-17, 6-22, 13-29)",EC50,50 nM
"CC[C@H](C)[C@@H]1NC(=O)[C@H](CCCCN)NC(=O)[C@H](CC(=O)O)NC(=O)[C@H](Cc2cnc[nH]2)NC(=O)[C@H](Cc2ccc(O)cc2)NC(=O)[C@@H]2CSSC[C@@H]3NC(=O)[C@@H]4CCCN4C(=O)[C@H]([C@@H](C)CC)NC(=O)[C@H](Cc4c[nH]c5ccccc45)NC(=O)[C@H](C(C)C)NC(=O)[C@@H]4CSSC[C@H](NC(=O)[C@H](CCCCN)NC(=O)[C@H](CSSC[C@H](NC(=O)[C@@H]5CCCN5C1=O)C(=O)NCC(=O)N[C@@H](CCC(=O)O)C(=O)N[C@@H](CO)C(=O)N4)NC(=O)[C@H](CC(N)=O)NC(=O)[C@H](Cc1ccccc1)NC(=O)[C@H](C(C)C)NC(=O)[C@H](CO)NC(=O)[C@H]([C@@H](C)O)NC(=O)[C@H](CC(C)C)NC3=O)C(=O)N[C@@H](CCC(=O)O)C(=O)N[C@@H](CC(N)=O)C(=O)N[C@@H](CCCCN)C(=O)N[C@@H](C(C)C)C(=O)N2 [CIRCULIN E] (cyclo(CENKVCYHDKIPCGESCVWIPCLTSVFNCK); disulfide 1-17, 6-22, 13-29)",EC50,50 nM
"CC[C@H](C)[C@@H]1NC(=O)[C@H](C)NC(=O)[C@H](C)NC(=O)[C@H](CO)NC(=O)[C@H]([C@@H](C)CC)NC(=O)[C@@H]2CSSC[C@@H]3NC(=O)[C@H](C(C)C)NC(=O)[C@H](CCCCN)NC(=O)[C@H](CC(N)=O)NC(=O)[C@H](CCCCN)NC(=O)[C@@H]4CSSC[C@H](NC(=O)[C@H](CO)NC(=O)[C@H](CCC(=O)O)NC(=O)CNC(=O)[C@H](CSSC[C@H](NC(=O)CNC1=O)C(=O)N[C@@H](CO)C(=O)N4)NC(=O)[C@@H]1CCCN1C(=O)[C@H]([C@@H](C)CC)NC(=O)[C@H](C)NC(=O)[C@H](CCCNC(=N)N)NC(=O)[C@H](Cc1ccc(O)cc1)NC3=O)C(=O)N[C@@H](C(C)C)C(=O)N[C@@H](Cc1c[nH]c3ccccc13)C(=O)N[C@@H]([C@@H](C)CC)C(=O)N1CCC[C@H]1C(=O)N2 [CIRCULIN F] (cyclo(AAIGCSCKNKVCYRAIPCGESCVWIPCIS); disulfide 5-18, 7-22, 12-27)",EC50,50 nM
"CC[C@H](C)[C@@H]1NC(=O)[C@H](C)NC(=O)[C@H](C)NC(=O)[C@H](CO)NC(=O)[C@H]([C@@H](C)CC)NC(=O)[C@@H]2CSSC[C@@H]3NC(=O)[C@H](C(C)C)NC(=O)[C@H](CCCCN)NC(=O)[C@H](CC(N)=O)NC(=O)[C@H](CCCCN)NC(=O)[C@@H]4CSSC[C@H](NC(=O)[C@H](CO)NC(=O)[C@H](CCC(=O)O)NC(=O)CNC(=O)[C@H](CSSC[C@H](NC(=O)CNC1=O)C(=O)N[C@@H](CO)C(=O)N4)NC(=O)[C@@H]1CCCN1C(=O)[C@H]([C@@H](C)CC)NC(=O)[C@H](C(C)C)NC(=O)CNC(=O)[C@H](CC(N)=O)NC(=O)[C@H](CCCNC(=N)N)NC(=O)[C@H](Cc1ccc(O)cc1)NC3=O)C(=O)N[C@@H](C(C)C)C(=O)N[C@@H](Cc1ccccc1)C(=O)N[C@@H]([C@@H](C)CC)C(=O)N1CCC[C@H]1C(=O)N2 [CYCLOVIOLIN A] (cyclo(AAIGCSCKNKVCYRNGVIPCGESCVFIPCIS); disulfide 5-20, 7-24, 12-29)",EC50,50 nM
"CC(C)C[C@@H]1NC(=O)[C@H](C(C)C)NC(=O)[C@H](Cc2ccc(O)cc2)NC(=O)[C@@H]2CSSC[C@@H]3NC(=O)[C@H]([C@@H](C)O)NC(=O)[C@@H]4CSSC[C@H](NC(=O)[C@H](C)NC(=O)[C@H]([C@@H](C)O)NC(=O)CNC(=O)[C@H](CC(N)=O)NC(=O)[C@H](CCCCN)NC(=O)[C@H](Cc5ccccc5)NC(=O)[C@H](CSSC[C@H](NC(=O)[C@@H]5CCCN5C1=O)C(=O)N[C@@H](Cc1ccccc1)C(=O)N[C@@H]([C@@H](C)O)C(=O)N[C@@H](C(C)C)C(=O)NCC(=O)N4)NC(=O)[C@H](CCC(N)=O)NC(=O)[C@H](CO)NC(=O)[C@H](CO)NC(=O)[C@H]([C@@H](C)O)NC3=O)C(=O)NCC(=O)N[C@@H](CCC(=O)O)C(=O)N[C@@H](CO)C(=O)N2 [CYCLOVIOLIN B] (cyclo(ACGESCYVLPCFTVGCTCTSSQCFKNGT); disulfide 2-16, 6-18, 11-23)",EC50,50 nM
"CC[C@H](C)[C@@H]1NC(=O)CNC(=O)[C@H](CC(N)=O)NC(=O)[C@H](CCCNC(=N)N)NC(=O)[C@H](Cc2ccc(O)cc2)NC(=O)[C@@H]2CSSC[C@@H]3NC(=O)[C@@H]4CCCN4C(=O)[C@H]([C@@H](C)CC)NC(=O)[C@H](Cc4ccccc4)NC(=O)[C@H](C(C)C)NC(=O)[C@@H]4CSSC[C@H](NC(=O)[C@H](CO)NC(=O)[C@H](CSSC[C@H](NC(=O)[C@@H]5CCCN5C1=O)C(=O)NCC(=O)N[C@@H](CCC(=O)O)C(=O)N[C@@H](CO)C(=O)N4)NC(=O)CNC(=O)[C@H](C)NC(=O)[C@H](C(C)C)NC(=O)[C@H]([C@@H](C)O)NC(=O)[C@H]([C@@H](C)O)NC(=O)[C@H](CC(C)C)NC3=O)C(=O)N[C@@H](CCCCN)C(=O)N[C@@H](CC(N)=O)C(=O)N[C@@H](CCCCN)C(=O)N[C@@H](C(C)C)C(=O)N2 [CYCLOVIOLIN C] (cyclo(AGCSCKNKVCYRNGIPCGESCVFIPCLTTV); disulfide 3-17, 5-21, 10-26)",EC50,50 nM
"CC[C@H](C)[C@@H]1NC(=O)[C@H](C)NC(=O)[C@H](C)NC(=O)[C@H](CO)NC(=O)[C@H]([C@@H](C)CC)NC(=O)[C@@H]2CSSC[C@@H]3NC(=O)[C@H](C(C)C)NC(=O)[C@H](CCCCN)NC(=O)[C@H](CC(N)=O)NC(=O)[C@H](CCCCN)NC(=O)[C@@H]4CSSC[C@H](NC(=O)[C@H](CO)NC(=O)[C@H](CCC(=O)O)NC(=O)CNC(=O)[C@H](CSSC[C@H](NC(=O)CNC1=O)C(=O)N[C@@H](CO)C(=O)N4)NC(=O)[C@@H]1CCCN1C(=O)[C@H](Cc1ccccc1)NC(=O)CNC(=O)[C@H](CC(N)=O)NC(=O)[C@H](CCCNC(=N)N)NC(=O)[C@H](Cc1ccc(O)cc1)NC3=O)C(=O)N[C@@H](C(C)C)C(=O)N[C@@H](Cc1ccccc1)C(=O)N[C@@H]([C@@H](C)CC)C(=O)N1CCC[C@H]1C(=O)N2 [CYCLOVIOLIN D] (cyclo(AAIGCSCKNKVCYRNGFPCGESCVFIPCIS); disulfide 5-19, 7-23, 12-28)",EC50,50 nM
